Experimental data from ChEMBL document CHEMBL1154383, “Novel biphenylcarboxylic acid peroxisome proliferator-activated receptor (PPAR) delta selective antagonists” (Bioorg Med Chem Lett, 2009).
Activity calls are given as the source filed them. No cut-off for these calls is given here.

Key:
[1] = molecular target: T1, Peroxisome proliferator-activated receptor alpha (Homo sapiens, UniProt Q07869); experiment: Agonist activity at PPARalpha receptor expressed in HEK293 cells co-transfected with GAL4 by transactivation assay; assay type: functional, cell-based
T1 sequence (Q07869 whole entry): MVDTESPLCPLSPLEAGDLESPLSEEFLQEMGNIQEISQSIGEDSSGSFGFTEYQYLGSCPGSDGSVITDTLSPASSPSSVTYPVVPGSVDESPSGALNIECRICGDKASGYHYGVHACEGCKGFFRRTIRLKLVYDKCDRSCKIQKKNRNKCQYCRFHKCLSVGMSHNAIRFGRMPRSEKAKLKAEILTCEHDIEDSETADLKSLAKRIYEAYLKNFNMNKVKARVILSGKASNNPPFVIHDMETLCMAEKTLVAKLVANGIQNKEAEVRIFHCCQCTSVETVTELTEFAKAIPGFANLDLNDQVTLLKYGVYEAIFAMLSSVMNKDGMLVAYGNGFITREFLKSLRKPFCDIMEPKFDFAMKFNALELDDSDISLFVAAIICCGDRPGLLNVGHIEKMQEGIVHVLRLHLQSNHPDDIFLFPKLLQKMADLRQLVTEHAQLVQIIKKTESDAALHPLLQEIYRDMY
In short: (§1)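 GAL4-PPARα chimeric receptor transfected into HEK293 cells; cell-based transactivation (agonist mode). Output is EC50, plus % efficacy relative to the positive control fenofibric acid for PPARα.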

[2] = molecular target: T2, Peroxisome proliferator-activated receptor alpha (Homo sapiens) (UniProt Q07869); experiment: Agonist activity at PPARalpha receptor expressed in HEK293 cells co-transfected with GAL4 by transactivation assay relative to […]; assay type: functional, cell-based; in short: as §1
T2 sequence (whole entry): T1 sequence (Q07869 whole entry)

[3] = molecular target: T3, Peroxisome proliferator-activated receptor delta (Homo sapiens, UniProt Q03181); experiment: Agonist activity at PPARdelta receptor expressed in HEK293 cells co-transfected with GAL4 by transactivation assay; assay type: functional, cell-based
T3 sequence (Q03181 whole entry): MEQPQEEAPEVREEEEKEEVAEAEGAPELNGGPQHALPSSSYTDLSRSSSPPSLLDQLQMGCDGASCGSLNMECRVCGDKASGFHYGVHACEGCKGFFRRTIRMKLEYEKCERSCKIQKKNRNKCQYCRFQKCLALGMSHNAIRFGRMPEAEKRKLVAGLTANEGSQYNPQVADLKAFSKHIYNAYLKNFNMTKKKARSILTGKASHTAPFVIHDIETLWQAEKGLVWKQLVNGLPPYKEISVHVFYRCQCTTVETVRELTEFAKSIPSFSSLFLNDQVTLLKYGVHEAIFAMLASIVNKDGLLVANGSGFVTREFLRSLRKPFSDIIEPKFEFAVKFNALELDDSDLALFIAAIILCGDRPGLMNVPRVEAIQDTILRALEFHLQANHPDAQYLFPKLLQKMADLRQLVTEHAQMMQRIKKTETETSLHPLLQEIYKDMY

[4] = molecular target: T1, Peroxisome proliferator-activated receptor alpha; experiment: (§2) Agonist activity at PPARalpha receptor expressed in HEK293 cells co-transfected with GAL4 at 1 uM by transactivation assay; assay type: functional, cell-based
[5] = molecular target: T3, Peroxisome proliferator-activated receptor delta; experiment: Antagonist activity at PPARdelta co-transfected with GAL4-PPAR fusion protein assessed as inhibition of GW-501516-induced response by luciferase reporter gene assay; assay type: functional
[6] = molecular target: T2, Peroxisome proliferator-activated receptor alpha (Homo sapiens); experiment: Antagonist activity at PPARalpha co-transfected with GAL4-PPAR fusion protein assessed as inhibition of TIPP703-induced response up to 10 uM by luciferase reporter gene assay; assay type: functional
In short: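 Antagonist mode in the GAL4-PPAR chimera system. Cells were stimulated with the agonist TIPP-703, with or without three added test concentrations. Inhibition of the agonist-elicited reporter signal was assessed for dose dependence.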

[7] = molecular target: T4, Peroxisome proliferator-activated receptor gamma (Homo sapiens) (UniProt P37231); experiment: Antagonist activity at PPARgamma co-transfected with GAL4-PPAR fusion protein assessed as inhibition of TIPP703-induced response up to 10 uM by luciferase reporter gene assay; assay type: functional
T4 sequence (whole entry): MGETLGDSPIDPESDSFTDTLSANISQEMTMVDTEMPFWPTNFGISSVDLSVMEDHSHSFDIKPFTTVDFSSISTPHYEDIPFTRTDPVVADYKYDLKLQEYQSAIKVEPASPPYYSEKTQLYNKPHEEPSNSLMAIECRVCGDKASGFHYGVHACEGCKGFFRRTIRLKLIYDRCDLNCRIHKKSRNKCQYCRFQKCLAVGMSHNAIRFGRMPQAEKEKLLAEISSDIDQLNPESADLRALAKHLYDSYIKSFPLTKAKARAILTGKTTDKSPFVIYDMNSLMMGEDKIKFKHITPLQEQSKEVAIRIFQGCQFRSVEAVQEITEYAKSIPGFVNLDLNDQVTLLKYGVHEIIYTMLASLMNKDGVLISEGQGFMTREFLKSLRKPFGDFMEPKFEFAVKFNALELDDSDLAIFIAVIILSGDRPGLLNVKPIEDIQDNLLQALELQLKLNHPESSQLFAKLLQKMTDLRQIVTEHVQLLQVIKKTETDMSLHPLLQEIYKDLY
In short: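 Cells expressing GAL4-PPARα or GAL4-PPARγ chimeras were stimulated with the agonist TIPP-703, with or without co-treatment at 0.1, 1 or 10 µM. Antagonism was read as dose-dependent reduction of the induced transactivation signal.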

[8] = molecular target: T4, Peroxisome proliferator-activated receptor gamma (Homo sapiens); experiment: Agonist activity at PPARgamma receptor expressed in HEK293 cells co-transfected with GAL4 at 10 uM by transactivation assay; assay type: functional, cell-based
[9] = molecular target: T2, Peroxisome proliferator-activated receptor alpha (Homo sapiens); experiment: Agonist activity at PPARalpha receptor expressed in HEK293 cells co-transfected with GAL4 up to 10 uM by transactivation assay; assay type: functional, cell-based
In short: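 HEK293 cells transfected with GAL4-PPAR chimeric receptors (PPARα, δ or γ) in a cell-based transactivation assay. Results given as EC50 and % efficacy relative to a subtype positive control: fenofibric acid for PPARα, GW501516 for PPARδ, ciglitazone for PPARγ.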

[10] = molecular target: T2, Peroxisome proliferator-activated receptor alpha (Homo sapiens); experiment: as §2; assay type: functional, cell-based
[11] = molecular target: T5, Peroxisome proliferator-activated receptor delta (Homo sapiens) (UniProt Q03181); experiment: Agonist activity at PPARdelta receptor expressed in HEK293 cells co-transfected with GAL4 at 1 uM by transactivation assay; assay type: functional, cell-based
T5 sequence (whole entry): T3 sequence (Q03181 whole entry)

[12] = molecular target: Peroxisome proliferator-activated receptor delta (Homo sapiens) (UniProt Q03181); experiment: Antagonist activity at PPARdelta co-transfected with GAL4-PPAR fusion protein assessed as inhibition of GW501516-induced response by luciferase reporter gene assay
[13] = molecular target: T6, Peroxisome proliferator-activated receptor gamma (Homo sapiens, UniProt P37231); experiment: Agonist activity at PPARgamma receptor expressed in HEK293 cells co-transfected with GAL4 by transactivation assay
T6 sequence (P37231 whole entry): T4 sequence (whole entry)

[14] = molecular target: T5, Peroxisome proliferator-activated receptor delta (Homo sapiens); experiment: Agonist activity at PPARdelta receptor expressed in HEK293 cells co-transfected with GAL4 at 10 uM by transactivation assay; assay type: functional, cell-based
[15] = molecular target: T6, Peroxisome proliferator-activated receptor gamma

SMILES | EC50 [1] [nM] | Efficacy [2] [%] | EC50 [3] [nM] | Activity [8] | Activity [9] | Activity [10] | further results
CCCCOc1ccc(-c2ccccc2C(=O)O)cc1CNC(=O)c1ccc(C(F)(F)F)cc1F | – | – | – | inactive | inactive | inactive | Activity [11]: inactive; Activity [12]: inactive
CCCCOc1ccc(C[C@H](CC)C(=O)O)cc1CNC(=O)c1ccc(C(F)(F)F)cc1F | 240 | – | 0.72 | – | – | – | EC50 [13]: 1400 nM
CCCCOc1ccc(-c2ccc(C(=O)O)o2)cc1CNC(=O)c1ccc(C(F)(F)F)cc1F | – | – | – | inactive | inactive | inactive | Activity [11]: inactive; Activity [14]: inactive; Activity [12]: inactive
CCCCOc1ccc(-c2ccc(C(=O)O)nc2)cc1CNC(=O)c1ccc(C(F)(F)F)cc1F | – | – | 400 | – | – | inactive | –
CCCCOc1ccc(-c2ccc(C(=O)O)cc2C)cc1CNC(=O)c1ccc(C(F)(F)F)cc1F | – | – | – | – | – | inactive | IC50 [15]: 10 nM
CCCCOc1ccc(-c2cccc(C(=O)O)c2C)cc1CNC(=O)c1ccc(C(F)(F)F)cc1F | 130 | 100 | 1.6 | – | – | – | –

More lines, main results first:

EC50 [1] [nM] | Efficacy [2] [%] | EC50 [3] [nM] | Activity [8] | Activity [9] | Activity [10] | SMILES | further results
120 | 100 | 14 | – | – | – | CCCCOc1ccc(-c2ccc(C)c(C(=O)O)c2)cc1CNC(=O)c1ccc(C(F)(F)F)cc1F | –
790 | 100 | 29 | – | – | – | CCCCOc1ccc(-c2cccc(C(=O)O)c2)cc1CNC(=O)c1ccc(C(F)(F)F)cc1F | –
– | – | 170 | inactive | inactive | – | CCCCOc1ccc(-c2ccc(C(=O)O)cc2)cc1CNC(=O)c1ccc(C(F)(F)F)cc1F | EC50 [4]: Not Active; IC50 [5]: 68 nM; Activity [6]: inactive; Activity [7]: inactive
– | – | 53 | – | – | inactive | CCCCOc1ccc(-c2ccc(C(=O)O)cc2F)cc1CNC(=O)c1ccc(C(F)(F)F)cc1F | –
3000 | 100 | 45 | – | – | – | CCCCOc1ccc(-c2ccc(C(=O)O)c(C)c2)cc1CNC(=O)c1ccc(C(F)(F)F)cc1F | –
570 | 100 | 4.9 | – | – | – | CCCCOc1ccc(-c2cc(C(=O)O)ccc2C)cc1CNC(=O)c1ccc(C(F)(F)F)cc1F | –
– | – | – | inactive | inactive | inactive | CCCCOc1ccc(-c2ccc(C(=O)O)cn2)cc1CNC(=O)c1ccc(C(F)(F)F)cc1F | Activity [11]: inactive; Activity [14]: inactive; Activity [12]: inactive
